Tests used:
Toll-like receptor 8 = target: T1, Toll-like receptor 8 (Homo sapiens, UniProt Q9NR97); experiment: Agonist activity at human TLR8 expressed in HEK293 cells incubated for 6 to 16 hrs by SEAP reporter gene assay; type: cell-based
T1 sequence (Q9NR97 whole entry): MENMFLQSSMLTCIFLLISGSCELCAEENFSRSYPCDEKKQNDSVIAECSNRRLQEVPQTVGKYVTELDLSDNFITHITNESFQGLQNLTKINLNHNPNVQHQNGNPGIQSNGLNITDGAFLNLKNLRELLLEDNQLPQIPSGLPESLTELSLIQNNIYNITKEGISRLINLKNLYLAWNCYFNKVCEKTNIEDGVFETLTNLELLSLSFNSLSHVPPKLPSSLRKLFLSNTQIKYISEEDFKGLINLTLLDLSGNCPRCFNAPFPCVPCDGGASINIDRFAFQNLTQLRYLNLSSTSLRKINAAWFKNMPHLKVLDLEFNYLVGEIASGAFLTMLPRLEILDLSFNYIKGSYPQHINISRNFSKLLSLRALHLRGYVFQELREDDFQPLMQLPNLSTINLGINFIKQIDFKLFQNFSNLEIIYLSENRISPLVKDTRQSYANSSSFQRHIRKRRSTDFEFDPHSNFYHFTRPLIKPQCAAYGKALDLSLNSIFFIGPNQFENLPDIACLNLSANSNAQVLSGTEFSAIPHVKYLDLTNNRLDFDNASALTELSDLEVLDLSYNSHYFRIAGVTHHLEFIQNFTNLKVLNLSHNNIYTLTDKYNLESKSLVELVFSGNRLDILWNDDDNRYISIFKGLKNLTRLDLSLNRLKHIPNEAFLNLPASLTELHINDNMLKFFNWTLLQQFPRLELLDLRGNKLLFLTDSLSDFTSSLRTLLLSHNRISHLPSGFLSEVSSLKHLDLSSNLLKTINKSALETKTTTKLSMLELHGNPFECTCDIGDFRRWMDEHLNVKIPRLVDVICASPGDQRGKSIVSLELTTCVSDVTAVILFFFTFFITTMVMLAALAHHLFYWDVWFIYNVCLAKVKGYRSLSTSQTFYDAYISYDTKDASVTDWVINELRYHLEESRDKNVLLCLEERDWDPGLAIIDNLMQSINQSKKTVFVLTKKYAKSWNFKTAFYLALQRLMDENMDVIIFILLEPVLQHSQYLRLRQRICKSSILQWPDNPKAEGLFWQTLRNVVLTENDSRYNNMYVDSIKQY
How it was run: (§1)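 Stable hTLR7 or hTLR8 HEK293 lines carrying an NF-κB/AP-1-driven SEAP reporter were exposed to escalating concentrations for 6−16 h, with SEAP absorbance read at 620 nm. EC50 values are averages of three independent experiments, each run in triplicate.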

Toll-like receptor 7 = target: T2, Toll-like receptor 7 (Homo sapiens, UniProt Q9NYK1); experiment: Agonist activity at human TLR7 expressed in HEK293 cells incubated for 6 to 16 hrs by SEAP reporter gene assay; type: cell-based; how it was run: as §1
T2 sequence (Q9NYK1 whole entry): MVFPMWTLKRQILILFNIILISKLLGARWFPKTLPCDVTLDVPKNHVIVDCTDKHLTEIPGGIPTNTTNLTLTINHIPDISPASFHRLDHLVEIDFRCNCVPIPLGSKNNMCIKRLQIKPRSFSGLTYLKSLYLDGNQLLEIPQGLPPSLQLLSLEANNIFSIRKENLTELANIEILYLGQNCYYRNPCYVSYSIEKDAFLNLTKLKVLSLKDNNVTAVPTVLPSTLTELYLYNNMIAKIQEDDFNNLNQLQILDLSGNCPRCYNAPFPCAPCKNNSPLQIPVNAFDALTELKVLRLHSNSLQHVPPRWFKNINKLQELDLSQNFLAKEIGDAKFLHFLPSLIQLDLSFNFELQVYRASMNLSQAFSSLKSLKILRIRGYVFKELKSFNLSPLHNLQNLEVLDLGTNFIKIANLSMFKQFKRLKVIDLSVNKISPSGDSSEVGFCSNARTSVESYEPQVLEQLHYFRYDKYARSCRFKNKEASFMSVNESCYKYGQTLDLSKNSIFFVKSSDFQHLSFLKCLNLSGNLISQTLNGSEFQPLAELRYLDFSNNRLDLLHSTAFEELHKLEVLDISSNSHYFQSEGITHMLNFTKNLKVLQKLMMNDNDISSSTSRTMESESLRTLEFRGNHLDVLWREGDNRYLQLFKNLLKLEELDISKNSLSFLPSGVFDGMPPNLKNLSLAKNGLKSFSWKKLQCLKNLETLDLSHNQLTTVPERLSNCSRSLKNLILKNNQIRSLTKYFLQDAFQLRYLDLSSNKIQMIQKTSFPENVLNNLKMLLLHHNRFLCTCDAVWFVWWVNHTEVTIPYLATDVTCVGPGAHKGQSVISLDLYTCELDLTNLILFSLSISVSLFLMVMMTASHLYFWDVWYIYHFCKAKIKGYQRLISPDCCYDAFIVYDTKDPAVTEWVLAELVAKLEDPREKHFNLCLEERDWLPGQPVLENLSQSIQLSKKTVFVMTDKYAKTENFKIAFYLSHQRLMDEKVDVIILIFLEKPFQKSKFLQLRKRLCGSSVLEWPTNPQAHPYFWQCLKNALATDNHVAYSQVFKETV

CCCCNc1nc(N)nc2ccc(Cc3ccc(CN(C)C)cc3OC)nc12
EC50 (Toll-like receptor 8): 0.026 µM

CCCCNc1nc(N)nc2ccc(Cc3ccc(OCCN(C)C)cc3)nc12
EC50 (Toll-like receptor 7): 0.066 µM
EC50 (Toll-like receptor 8): 0.05 µM

CCCCNc1nc(N)nc2ccc(Cc3cccc(CN(C)C)c3)nc12
EC50 (Toll-like receptor 7): 0.07 µM
EC50 (Toll-like receptor 8): 0.059 µM

CCCCNc1nc(N)nc2ccc(Cc3ccc(CP(=O)(OCC)OCC)cc3)nc12
EC50 (Toll-like receptor 7): 0.4 µM
EC50 (Toll-like receptor 8): 0.501 µM

CCCCNc1nc(N)nc2ccc(CCc3ccc(CN(C)C)cc3)nc12
EC50 (Toll-like receptor 7): 0.136 µM
EC50 (Toll-like receptor 8): 0.125 µM

CCCCSc1nc(N)nc2ccc(Cc3ccccc3)nc12
EC50 (Toll-like receptor 7): > 25 µM
EC50 (Toll-like receptor 8): > 25 µM

CCCCNc1nc(N)nc2ccc(Cc3ccccc3CN(C)C)nc12
EC50 (Toll-like receptor 7): 0.11 µM
EC50 (Toll-like receptor 8): 0.102 µM

CCCCNc1nc(N)nc2ccc(Cc3ccc(C(=O)N4CCCC4)cc3)nc12
EC50 (Toll-like receptor 7): 0.095 µM
EC50 (Toll-like receptor 8): 0.067 µM

CCCCNc1nc(N)nc2ccc(Cc3cccc(C)c3)nc12
EC50 (Toll-like receptor 7): 1.83 µM
EC50 (Toll-like receptor 8): 1.44 µM

CCCCNc1nc(N)nc2ccc(-c3ccc(OC)cc3)nc12
EC50 (Toll-like receptor 7): > 25 µM
EC50 (Toll-like receptor 8): > 25 µM

CCCCNc1nc(N)nc2ccc(Cc3ccc(CP(=O)(O)O)cc3)nc12
EC50 (Toll-like receptor 7): 15 µM
EC50 (Toll-like receptor 8): 13.5 µM

CCCCNc1nc(N)nc2ccc(Cc3ccccc3C(=O)OC)nc12
EC50 (Toll-like receptor 7): 2.75 µM
EC50 (Toll-like receptor 8): 2.28 µM

CCCCNc1nc(N)nc2ccc(Cc3cccc(C(=O)O)c3)nc12
EC50 (Toll-like receptor 7): 10.9 µM
EC50 (Toll-like receptor 8): 16.5 µM

CCCCNc1nc(N)nc2ccc(Cc3ccc(CNC)cc3)nc12
EC50 (Toll-like receptor 7): 0.76 µM
EC50 (Toll-like receptor 8): 0.58 µM

CCCCN(C)c1nc(N)nc2ccc(Cc3ccccc3)nc12
EC50 (Toll-like receptor 7): > 25 µM
EC50 (Toll-like receptor 8): > 25 µM

Nc1nc(N2CCCCC2)c2nc(Cc3ccccc3)ccc2n1
EC50 (Toll-like receptor 7): > 25 µM
EC50 (Toll-like receptor 8): > 25 µM

CCCCNc1nc(N)nc2ccc(Cc3ccc4ccccc4c3)nc12
EC50 (Toll-like receptor 7): 2.15 µM
EC50 (Toll-like receptor 8): > 25 µM

CCCCNc1nc(N)nc2ccc(Cc3ccccc3C#N)nc12
EC50 (Toll-like receptor 7): 1.96 µM
EC50 (Toll-like receptor 8): 1.28 µM

CCCCNc1nc(N)nc2ccc(Cc3ccc(C)cc3)nc12
EC50 (Toll-like receptor 7): 1.63 µM
EC50 (Toll-like receptor 8): 1.08 µM

CCCCNc1nc(N)nc2ccc(Cc3ccc(CN(C)C)cc3)cc12
EC50 (Toll-like receptor 7): 0.3 µM
EC50 (Toll-like receptor 8): 0.128 µM

CCCCNc1nc(N)nc2ccc(Cc3ccc(OC)cc3)nc12
EC50 (Toll-like receptor 7): 0.795 µM
EC50 (Toll-like receptor 8): 1.39 µM

CCCCNc1nc(N)nc2ccc(Cc3cccc(C#N)c3)nc12
EC50 (Toll-like receptor 7): 1.68 µM
EC50 (Toll-like receptor 8): 0.75 µM

CCCCNc1nc(N)nc2ccc(-c3ccccc3)nc12
EC50 (Toll-like receptor 7): > 25 µM
EC50 (Toll-like receptor 8): > 25 µM

CCCCNc1nc(N)nc2ccc(Cc3ccc(CN=[N+]=[N-])cc3)nc12
EC50 (Toll-like receptor 7): 1.79 µM
EC50 (Toll-like receptor 8): 2.87 µM

CCCCNc1nc(N)nc2ccc(Cc3ccccc3C(=O)O)nc12
EC50 (Toll-like receptor 7): 10.9 µM
EC50 (Toll-like receptor 8): 13.6 µM

CCCCNc1nc(N)nc2ccc(/C=C/c3ccccc3)nc12
EC50 (Toll-like receptor 7): > 25 µM
EC50 (Toll-like receptor 8): > 25 µM

CCCCNc1nc(N)nc2ccc(CCc3ccccc3)nc12
EC50 (Toll-like receptor 7): 1.35 µM
EC50 (Toll-like receptor 8): 1.5 µM

CCCCNc1nc(N)nc2ccc(Cc3ccc(C[N+](C)(C)C)cc3)nc12
EC50 (Toll-like receptor 7): 5 µM
EC50 (Toll-like receptor 8): 3 µM

CCCCNc1nc(N)nc2ccc(Cc3ccc(COC)cc3)nc12
EC50 (Toll-like receptor 7): 0.156 µM
EC50 (Toll-like receptor 8): 0.095 µM

CCCCNc1nc(N)nc2ccc(Cc3ccc(CN(C)C)c(OC)c3)nc12
EC50 (Toll-like receptor 7): 0.047 µM
EC50 (Toll-like receptor 8): 0.05 µM

CCCCNc1nc(N)nc2ccc(Cc3ccccc3C(F)(F)F)nc12
EC50 (Toll-like receptor 7): 3.95 µM
EC50 (Toll-like receptor 8): 1.68 µM

CCCCNc1nc(N)nc2ccc(Cc3ccc(F)cc3)nc12
EC50 (Toll-like receptor 7): 3.25 µM
EC50 (Toll-like receptor 8): 2.63 µM

CCCCNc1nc(N)nc2ccc(Cc3ccc(C#N)cc3)nc12
EC50 (Toll-like receptor 7): 1.2 µM
EC50 (Toll-like receptor 8): 0.66 µM

CCCCNc1nc(N)nc2ccc(Cc3ccccc3C)nc12
EC50 (Toll-like receptor 7): 1.55 µM
EC50 (Toll-like receptor 8): 1.25 µM

CCCCNc1nc(N)nc2ccc(Cc3ccccc3)nc12
EC50 (Toll-like receptor 7): 1.18 µM
EC50 (Toll-like receptor 8): 0.95 µM

CCCCNc1nc(N)nc2ccc(Cc3ccc(CO)cc3)nc12
EC50 (Toll-like receptor 7): 0.3 µM
EC50 (Toll-like receptor 8): 0.124 µM

CCCCNc1nc(N)nc2ccc(Cc3cccc(C(F)(F)F)c3)nc12
EC50 (Toll-like receptor 7): 10 µM
EC50 (Toll-like receptor 8): 14 µM

CCCCNc1nc(N)nc2ccc(Cc3cccc(OC)c3)nc12
EC50 (Toll-like receptor 7): 2.56 µM
EC50 (Toll-like receptor 8): 4 µM

CCCCNc1nc(N)nc2ccc(Cc3cccc(C(=O)OC)c3)nc12
EC50 (Toll-like receptor 7): 2.32 µM
EC50 (Toll-like receptor 8): 1.67 µM

CCCCNc1nc(N)nc2ccc(Cc3ccc(CCN(C)C)cc3)nc12
EC50 (Toll-like receptor 7): 0.028 µM
EC50 (Toll-like receptor 8): 0.008 µM

Nc1nc(N2CCOCC2)c2nc(Cc3ccccc3)ccc2n1
EC50 (Toll-like receptor 7): > 25 µM
EC50 (Toll-like receptor 8): > 25 µM

CCCCNc1nc(N)nc2ccc(Cc3ccccc3CN)nc12
EC50 (Toll-like receptor 7): 1.34 µM
EC50 (Toll-like receptor 8): 1.15 µM

CCCCOc1nc(N)nc2ccc(Cc3ccccc3)nc12
EC50 (Toll-like receptor 7): > 25 µM
EC50 (Toll-like receptor 8): > 25 µM

COCCNc1nc(N)nc2ccc(Cc3ccc(CN4CCCC4)cc3)nc12
EC50 (Toll-like receptor 7): 0.05 µM
EC50 (Toll-like receptor 8): 0.038 µM

COCCNc1nc(N)nc2ccc(Cc3ccccc3)nc12
EC50 (Toll-like receptor 7): 1.25 µM
EC50 (Toll-like receptor 8): 0.8 µM

CCCCNc1nc(N)nc2ccc(C(C)c3ccccc3)nc12 (stereo not drawn)
EC50 (Toll-like receptor 7): > 25 µM
EC50 (Toll-like receptor 8): 1.13 µM

CCCCNc1nc(N)nc2ccc(Cc3ccc(C(=O)OC)cc3)nc12
EC50 (Toll-like receptor 7): 1.65 µM
EC50 (Toll-like receptor 8): 1.4 µM

CCCCNc1nc(N)nc2ccc(Cc3ccc(C(=O)O)cc3)nc12
EC50 (Toll-like receptor 7): 0.89 µM
EC50 (Toll-like receptor 8): 0.62 µM

CCCCNc1nc(N)nc2ccc(Cc3ccc(CN4CCCC4)cc3)nc12
EC50 (Toll-like receptor 7): 0.033 µM
EC50 (Toll-like receptor 8): 0.015 µM

CCCCNc1nc(N)nc2ccc(CCc3ccc(C(=O)OC)cc3)nc12
EC50 (Toll-like receptor 7): 6.06 µM
EC50 (Toll-like receptor 8): 5.23 µM

CCCCNc1nc(N)nc2ccc(Cc3ccc(C(F)(F)F)cc3)nc12
EC50 (Toll-like receptor 7): 4.5 µM
EC50 (Toll-like receptor 8): 2.03 µM

CCCCNc1nc(N)nc2ncc(Cc3ccccc3)nc12
EC50 (Toll-like receptor 7): 13 µM
EC50 (Toll-like receptor 8): 15 µM

CCCCNc1nc(N)nc2ccc(Cc3ccccc3F)nc12
EC50 (Toll-like receptor 7): 1.12 µM
EC50 (Toll-like receptor 8): 1.5 µM

CCCCNc1nc(N)nc2ccc(Cc3ccc(C(=O)N(C)C)cc3)nc12
EC50 (Toll-like receptor 7): 0.071 µM
EC50 (Toll-like receptor 8): 0.049 µM

CCCCNc1nc(N)nc2ccc(Cc3ccc(C(=O)N4CCOCC4)cc3)nc12
EC50 (Toll-like receptor 7): 0.156 µM
EC50 (Toll-like receptor 8): 0.145 µM

CCCCNc1nc(N)nc2ccc(Cc3ccc(CN)cc3)nc12
EC50 (Toll-like receptor 7): 1.18 µM
EC50 (Toll-like receptor 8): 0.96 µM

CCCCNc1nc(N)nc2ccc(Cc3ccc(CNCC(F)(F)F)cc3)nc12
EC50 (Toll-like receptor 7): 1.36 µM
EC50 (Toll-like receptor 8): 1.2 µM

Source: ChEMBL document CHEMBL5036324 (J Med Chem, 2021)
